Tested on: PC3 xenografts
Assay: PET imaging of PC3 xenografted Nu/Nu mice
Format: in vivo, mouse
Conditions: 15 MBq injected, 20-minute scan
Procedure, shortened: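 Male Nu/Nu mice (4–6 weeks old) got s.c. PC3 cells (1 × 10^6 in PBS, shoulders) or LNCaP cells (2.5 × 10^6 in PBS/Matrigel 1:1, hips). Tumors grew ≥4 weeks to ≥5 mm. Under isoflurane, mice received i.v. 3.7–7.4 MBq 64Cu peptide or 15 MBq [18F]-FDG, on a heated bed. Scans ran 20 min on small-animal PET with 3D MLEM reconstruction. ROI activity was expressed per cm³ as % injected dose.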

PC3 tumor [18F]-FDG uptake (PET): faultless
SMILES: OC[C@H]1OC(O)[C@H]([18F])[C@@H](O)[C@@H]1O (stereo partly drawn) [[^18F]-FDG, [^18F]-fluoro-2-deoxy-D-glucose]

Source: PMC4235008 (Neoplasia (New York, N.Y.), 2014)
